Activity calls are given as the source filed them. The calls are words filed in the database; no cut-off is given here.
Legend:
[1] = Cytotoxicity against mouse brain Primary embryonic cortical cell assessed as cell death at 5 uM incubated for 1 hr by propidium iodide dye based spectrofluorometric analysis relative to control; type: toxicity
Summary of the method: (§1)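 Primary cortical cultures from E16.5 mouse embryo brains, trypsinized, plated on poly-D-lysine, grown in Neurobasal with glutamine, glucose, 5% horse serum and B27; compounds added at 4 DIV. Propidium iodide 30 μM; baseline F1 read 1 h after PI; ex 530/em 645 nm. Fmax after digitonin permeabilization. % death = 100×(Fn−F1)/(Fmax−F1); mean of three independent experiments.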

[2] = Cytotoxicity against mouse brain Primary embryonic cortical cell assessed as cell death at 30 uM incubated for 3 hrs by propidium iodide dye based spectrofluorometric analysis relative to control; type: toxicity; summary of the method: as §1
[3] = Cytotoxicity against mouse brain Primary embryonic cortical cell assessed as cell death at 2.5 uM incubated for 2 hrs by propidium iodide dye based spectrofluorometric analysis relative to control; type: toxicity; summary of the method: as §1
[4] = Cytotoxicity against mouse brain Primary embryonic cortical cell assessed as cell death at 5 uM incubated for 5 hrs by propidium iodide dye based spectrofluorometric analysis relative to control; type: toxicity; summary of the method: as §1
[5] = Cytotoxicity against mouse brain Primary embryonic cortical cell assessed as cell death at 30 uM incubated for 6 hrs by propidium iodide dye based spectrofluorometric analysis relative to control; type: toxicity; summary of the method: as §1
[6] = Cytotoxicity against mouse brain Primary embryonic cortical cell assessed as cell death at 5 uM incubated for 48 hrs by propidium iodide dye based spectrofluorometric analysis relative to control; type: toxicity; summary of the method: as §1
[7] = Cytotoxicity against mouse brain Primary embryonic cortical cell assessed as cell death at 30 uM incubated for 5 hrs by propidium iodide dye based spectrofluorometric analysis relative to control; type: toxicity; summary of the method: as §1
[8] = Cytotoxicity against mouse brain Primary embryonic cortical cell assessed as cell death at 2.5 uM incubated for 5 hrs by propidium iodide dye based spectrofluorometric analysis relative to control; type: toxicity; summary of the method: as §1
[9] = Cytotoxicity against mouse brain Primary embryonic cortical cell assessed as cell death at 10 uM incubated for 2 hrs by propidium iodide dye based spectrofluorometric analysis relative to control; type: toxicity; summary of the method: as §1
[10] = target: Microtubule-associated protein tau (Homo sapiens, UniProt P10636); assay: Inhibition of tau (unknown origin) aggregation expressed in Escherichia coli BL21 (DE3)
Summary of the method: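 E. coli BL21(DE3) carrying pTARA (T7 RNA polymerase under PBAD) and pRKT42 (four-repeat tau) grown at 37 °C in M9 with 0.5% glucose, antibiotics and 250 μM ThS to OD600 0.6. […] ThS fluorescence ex 430/em 485 nm, normalized to tau-expressing cells (100%) and non-expressing cells (0%); OD600 checked for growth.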

[11] = Cytotoxicity against mouse brain Primary embryonic cortical cell assessed as cell death at 2.5 uM incubated for 3 hrs by propidium iodide dye based spectrofluorometric analysis relative to control; type: toxicity; summary of the method: as §1
[12] = Cytotoxicity against mouse brain Primary embryonic cortical cell assessed as cell death at 5 uM incubated for 72 hrs by propidium iodide dye based spectrofluorometric analysis relative to control; type: toxicity; summary of the method: as §1
[13] = Cytotoxicity against mouse brain Primary embryonic cortical cell assessed as cell death at 2.5 uM incubated for 1 hr by propidium iodide dye based spectrofluorometric analysis relative to control; type: toxicity; summary of the method: as §1
[14] = Cytotoxicity against mouse brain Primary embryonic cortical cell assessed as cell death at 10 uM incubated for 1 hr by propidium iodide dye based spectrofluorometric analysis relative to control; type: toxicity; summary of the method: as §1
[15] = Cytotoxicity against mouse brain Primary embryonic cortical cell assessed as cell death at 2.5 uM incubated for 72 hrs by propidium iodide dye based spectrofluorometric analysis relative to control; type: toxicity; summary of the method: as §1
[16] = Cytotoxicity against rat Primary cerebellar granule neuron assessed as cell viability at 10 uM relative to control; type: toxicity, cell-based, Cerebellar granule neurone; conditions: primary cerebellar granule neurons, read-out: Activity
[17] = Cytotoxicity against mouse brain Primary embryonic cortical cell assessed as cell death at 5 uM incubated for 6 hrs by propidium iodide dye based spectrofluorometric analysis relative to control; type: toxicity; summary of the method: as §1
[18] = test system: SH-SY5Y; assay: Neuroprotective activity against okadaic acid-induced cytotoxicity in human SH-SY5Y cells assessed as increase in cell viability at 50 uM incubated for 24 hrs by MTT assay; type: functional, cell-based
Summary of the method: (§2)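 SH-SY5Y cells grown in DMEM with 10% FBS and plated at 4.5×10^4 cells/well. Incubated 24 h at 37 °C, 5% CO2 with compound (0.1–50 μM) plus okadaic acid 100 nM. Viability by MTT, expressed as % of untreated cells; estradiol and PD38 as positive controls. Mean ± SD of three independent experiments; ANOVA with Dunnett's test.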

[19] = Cytotoxicity against mouse brain Primary embryonic cortical cell assessed as cell death at 30 uM incubated for 48 hrs by propidium iodide dye based spectrofluorometric analysis relative to control; type: toxicity; summary of the method: as §1
[20] = Cytotoxicity against mouse brain Primary embryonic cortical cell assessed as cell death at 10 uM incubated for 5 hrs by propidium iodide dye based spectrofluorometric analysis relative to control; type: toxicity; summary of the method: as §1
[21] = Cytotoxicity against mouse brain Primary embryonic cortical cell assessed as cell death at 30 uM incubated for 4 hrs by propidium iodide dye based spectrofluorometric analysis relative to control; type: toxicity; summary of the method: as §1
[22] = Cytotoxicity against mouse brain Primary embryonic cortical cell assessed as cell death at 2.5 uM incubated for 24 hrs by propidium iodide dye based spectrofluorometric analysis relative to control; type: toxicity; summary of the method: as §1
[23] = Cytotoxicity against mouse brain Primary embryonic cortical cell assessed as cell death at 10 uM incubated for 72 hrs by propidium iodide dye based spectrofluorometric analysis relative to control; type: toxicity; summary of the method: as §1
[24] = Cytotoxicity against mouse brain Primary embryonic cortical cell assessed as cell death at 10 uM incubated for 24 hrs by propidium iodide dye based spectrofluorometric analysis relative to control; type: toxicity; summary of the method: as §1
[25] = target: Cholinesterase (Homo sapiens, UniProt P06276); assay: Inhibition of human recombinant BChE using acetylthiocholine iodide as substrate at 10 uM preincubated for 20 mins followed by substrate addition by DTNB reagent based Ellman's method relative to control
Summary of the method: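 Human BChE activity was read by the Ellman spectrophotometric method. Results are % inhibition at a single 10 μM inhibitor concentration. Values are means of three independent experiments.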

[26] = Cytotoxicity against mouse brain Primary embryonic cortical cell assessed as cell death at 10 uM incubated for 3 hrs by propidium iodide dye based spectrofluorometric analysis relative to control; type: toxicity; summary of the method: as §1
[27] = Cytotoxicity against mouse brain Primary embryonic cortical cell assessed as cell death at 5 uM incubated for 2 hrs by propidium iodide dye based spectrofluorometric analysis relative to control; type: toxicity; summary of the method: as §1
[28] = Cytotoxicity against mouse brain Primary embryonic cortical cell assessed as cell death at 10 uM incubated for 48 hrs by propidium iodide dye based spectrofluorometric analysis relative to control; type: toxicity; summary of the method: as §1
[29] = test system: SH-SY5Y; assay: Neuroprotective activity against okadaic acid-induced cytotoxicity in human SH-SY5Y cells assessed as increase in cell viability at 0.1 to 10 uM incubated for 24 hrs by MTT assay; type: functional, cell-based; conditions: dose 0.1-10 µM; summary of the method: as §2
[30] = Cytotoxicity against mouse brain Primary embryonic cortical cell assessed as cell death at 10 uM incubated for 6 hrs by propidium iodide dye based spectrofluorometric analysis relative to control; type: toxicity; summary of the method: as §1
[31] = Cytotoxicity against mouse brain Primary embryonic cortical cell assessed as cell death at 2.5 uM incubated for 48 hrs by propidium iodide dye based spectrofluorometric analysis relative to control; type: toxicity; summary of the method: as §1
[32] = Cytotoxicity against mouse brain Primary embryonic cortical cell assessed as cell death at 30 uM incubated for 1 hr by propidium iodide dye based spectrofluorometric analysis relative to control; type: toxicity; summary of the method: as §1

Chain of Microtubule-associated protein tau (P10636 whole entry): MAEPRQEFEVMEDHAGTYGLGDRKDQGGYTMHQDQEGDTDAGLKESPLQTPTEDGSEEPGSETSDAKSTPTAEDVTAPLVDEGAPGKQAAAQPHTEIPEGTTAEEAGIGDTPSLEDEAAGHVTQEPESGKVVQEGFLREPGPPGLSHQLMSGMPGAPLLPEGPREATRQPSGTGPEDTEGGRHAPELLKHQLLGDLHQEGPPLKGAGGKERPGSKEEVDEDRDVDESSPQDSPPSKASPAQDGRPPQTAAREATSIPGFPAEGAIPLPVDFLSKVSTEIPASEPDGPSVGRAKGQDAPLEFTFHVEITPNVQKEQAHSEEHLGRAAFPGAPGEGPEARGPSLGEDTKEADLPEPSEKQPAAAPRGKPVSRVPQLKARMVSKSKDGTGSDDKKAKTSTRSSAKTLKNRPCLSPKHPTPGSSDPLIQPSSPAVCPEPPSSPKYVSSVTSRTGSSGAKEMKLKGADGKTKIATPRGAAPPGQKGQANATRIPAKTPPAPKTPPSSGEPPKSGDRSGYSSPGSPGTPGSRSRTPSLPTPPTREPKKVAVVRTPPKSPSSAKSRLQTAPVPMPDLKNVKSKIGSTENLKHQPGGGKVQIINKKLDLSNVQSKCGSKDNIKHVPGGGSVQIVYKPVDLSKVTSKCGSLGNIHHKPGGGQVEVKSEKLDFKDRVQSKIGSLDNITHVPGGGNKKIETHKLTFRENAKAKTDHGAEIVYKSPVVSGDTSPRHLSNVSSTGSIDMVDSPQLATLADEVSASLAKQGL
Chain of Cholinesterase (P06276 whole entry): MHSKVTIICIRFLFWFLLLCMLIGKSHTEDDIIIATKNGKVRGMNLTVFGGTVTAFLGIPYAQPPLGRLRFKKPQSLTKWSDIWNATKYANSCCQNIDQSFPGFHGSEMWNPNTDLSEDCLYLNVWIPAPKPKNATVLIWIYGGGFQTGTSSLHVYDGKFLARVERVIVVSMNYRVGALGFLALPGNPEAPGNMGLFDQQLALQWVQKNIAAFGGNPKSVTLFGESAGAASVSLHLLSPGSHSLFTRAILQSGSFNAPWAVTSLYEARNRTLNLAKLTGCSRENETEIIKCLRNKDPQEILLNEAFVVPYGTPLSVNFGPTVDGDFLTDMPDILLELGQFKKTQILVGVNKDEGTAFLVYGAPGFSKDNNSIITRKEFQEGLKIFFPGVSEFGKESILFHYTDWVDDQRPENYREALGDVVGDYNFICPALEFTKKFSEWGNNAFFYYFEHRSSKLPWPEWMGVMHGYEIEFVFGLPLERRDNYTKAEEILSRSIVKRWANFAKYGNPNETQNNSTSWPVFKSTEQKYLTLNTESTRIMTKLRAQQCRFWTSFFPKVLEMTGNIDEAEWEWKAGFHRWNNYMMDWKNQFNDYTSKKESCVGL

Compound `COc1ccc2sc3c(C)ccc(NCCC4CCN(C)CC4)c3c(=O)c2c1` has an Activity [1] of 1.6%, an Activity [2] of 54.7% and an Activity [3] of 3.8%. It also gave an Activity [4] of 32.6%, an Activity [5] of 61.9% and an Activity [6] of 85.6%. For the same compound, the Activity [7] was 60.4%, the Activity [8] was 23.8% and the Activity [9] was 43.5%. For the same compound, the IC50 [10] was 1800 nM, the Activity [11] was 8.5% and the Activity [12] was 85.7%. For the same compound, the Activity [13] was 2.9%, the Activity [14] was 16.7% and the Activity [15] was 77.8%. For the same compound, the viability at 10 µM [16] was 30%, the Activity [17] was 41.4% and the Activity [18] was “inactive”. For the same compound, the Activity [19] was 88.1%, the Activity [20] was 54.4% and the Activity [21] was 56.1%. It also gave an Activity [22] of 76.2%, an Activity [23] of 92.4% and an Activity [24] of 88.5%. For the same compound, the inhibition [25] was 16%, the Activity [26] was 48.9% and the Activity [27] was 7.6%. For the same compound, the Activity [28] was 84.1%, the Activity [29] was “Active” and the Activity [30] was 55.7%. The Activity [31] was 81.5% and the Activity [32] was 28.5%.
